Data: ChEMBL document CHEMBL1130236, “Design and synthesis of imidazoline derivatives active on glucose homeostasis in a rat model of type II diabetes. 1. Synthesis and biological activities of N-benzyl-N'-(arylalkyl)-2-(4',5'-dihydro-1'H-imidazol-2'-yl)piperazines ” (1997)

Key:
Rattus norvegicus [1] = experiment: The rate of glucose disappearance between 5 and 30 minutes after glucose administration; assay type: functional, organism-based
Summary of the method: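 In the intravenous glucose tolerance test (0.5 g/kg, saphenous vein, pentobarbital anesthesia), STZ-diabetic male Wistar rats had received a single 100 µmol/kg ip dose beforehand. Plasma glucose was sampled from the tail at 5–30 min. The glucose disappearance rate K was computed over 5–30 min and expressed as % variation versus untreated STZ rats.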

Rattus norvegicus [2] = experiment: The glycemia values 30 minutes after glucose administration to streptozotocin rats; assay type: functional
Summary of the method: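 Male Wistar rats (3-month, ~250 g) made diabetic with streptozotocin 35 mg/kg iv in citrate buffer; used 2 weeks later if basal glycemia was 7–10 mM. Single ip dose of 100 µmol/kg (hydrochloride salt), then iv glucose 0.5 g/kg under pentobarbital. Plasma glucose was read by analyzer at 30 min and expressed as % variation versus untreated STZ rats.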

Rattus norvegicus [3] = experiment: The incremental glycemia values after glucose administration (0.5 g/kg iv), to rats treated with streptozotocin (35 mg/kg iv); assay type: functional
Summary of the method: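 STZ (35 mg/kg iv) male Wistar rats were selected after 2 weeks with basal glycemia 7–10 mM and […]. They received 100 µmol/kg ip once before an iv glucose load. Tail blood was taken at 0, 5, 10, 15, 20 and 30 min. The glucose increment over baseline was integrated over 30 min and normalized as (treated−untreated STZ)/(untreated STZ−nondiabetic control)×100.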

Rattus norvegicus [4] = experiment: The incremental plasma insulin values over 30 minutes after glucose administration.; assay type: functional
Summary of the method: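 Moderately diabetic STZ Wistar rats were given 100 µmol/kg ip once, then 0.5 g/kg iv glucose under pentobarbital. Tail-vein plasma from 0–30 min was stored at −20 °C, and insulin was measured by radioimmunoassay (lower limit 19.5 pmol/L). The incremental insulin over baseline was integrated over 30 min and expressed as % variation versus untreated STZ rats.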

| SMILES | K (Rattus norvegicus [1]) | G30 (Rattus norvegicus [2]) | Delta G (Rattus norvegicus [3]) | Delta I (Rattus norvegicus [4]) |
| --- | --- | --- | --- | --- |
| CN1CCN(Cc2ccc(F)cc2F)C(C2=NCCN2)C1 (stereo not drawn) | 97% | 106% | 102% |  |
| CC(C)N1CCN(Cc2ccccc2Cl)CC1C1=NCCN1 (stereo not drawn) | 95% | 96% | 112% |  |
| c1ccc2c(c1)OCC(C1=NCCN1)O2 (stereo not drawn) [IDAZOXAN] | 79% | 48% | 8% |  |
| CN1CCN(Cc2ccc(Cl)cc2)C(C2=NCCN2)C1 (stereo not drawn) | 110% | 68% | 0% |  |
| CN1CCN(Cc2ccccc2Cl)C(C2=NCCN2)C1 (stereo not drawn) | 98% | 103% | 81% | 109% |
| CN1CCN(Cc2cccc(Cl)c2Cl)C(C2=NCCN2)C1 (stereo not drawn) | 53% | 36% | 0% |  |
| CCN1CCN(Cc2ccccc2Cl)CC1C1=NCCN1 (stereo not drawn) | 106% | 50% | 70% |  |
| COc1cccc(CN2CCN(C)CC2C2=NCCN2)c1 (stereo not drawn) | 57% | 68% | 23% | 88% |
| CC(C)N1CCN(Cc2ccccc2Cl)C(C2=NCCN2)C1 (stereo not drawn) | 44% | 83% | 84% |  |
| CCN1CCN(Cc2ccccc2Cl)C(C2=NCCN2)C1 (stereo not drawn) | 34% | 38% | 108% |  |
| CN1CCN(Cc2ccccc2)C(C2=NCCN2)C1 (stereo not drawn) | 67% | 23% | 0% | 16% |
| Clc1ccc(CN2CCN(Cc3ccc(Cl)cc3Cl)C(C3=NCCN3)C2)c(Cl)c1 (stereo not drawn) | 22% | 18% | 0% |  |
| CN1CCN(Cc2cc(Cl)cc(Cl)c2)C(C2=NCCN2)C1 (stereo not drawn) | 117% | 70% | 0% |  |
| CN1CCN(Cc2c(Cl)cccc2Cl)C(C2=NCCN2)C1 (stereo not drawn) | 107% | 59% | 103% |  |
| c1ccc(CN2CCN(Cc3ccccc3)C(C3=NCCN3)C2)cc1 (stereo not drawn) | 43% | 33% | 0% |  |
| Clc1ccccc1CN1CCN(Cc2ccccc2Cl)C(C2=NCCN2)C1 (stereo not drawn) | 36% | 0% | 0% |  |

| SMILES | K (Rattus norvegicus [1]) | G30 (Rattus norvegicus [2]) | Delta G (Rattus norvegicus [3]) | Delta I (Rattus norvegicus [4]) |
| --- | --- | --- | --- | --- |
| CCCN1CCN(Cc2ccc(Cl)cc2Cl)C(C2=NCCN2)C1 (stereo not drawn) | 104% | 80% | 24% |  |
| COc1ccccc1CN1CCN(C)CC1C1=NCCN1 (stereo not drawn) | 39% | 56% | 47% |  |
| CN1CCN(Cc2cccc(Cl)c2)C(C2=NCCN2)C1 (stereo not drawn) | 39% | 23% | 0% |  |
| CN1CCN(Cc2ccccc2C(F)(F)F)C(C2=NCCN2)C1 (stereo not drawn) | 63% | 64% | 94% |  |
| CCCN1CCN(Cc2ccccc2Cl)C(C2=NCCN2)C1 (stereo not drawn) | 37% | 17% | 0% | 25% |
| Cc1ccccc1CN1CCN(C)CC1C1=NCCN1 (stereo not drawn) | 81% | 48% | 24% |  |
| CN1CCN(Cc2ccccc2Cl)CC1C1=NCCN1 (stereo not drawn) | 148% | 97% | 93% |  |
| CN1CCN(Cc2ccc(Cl)c(Cl)c2)C(C2=NCCN2)C1 (stereo not drawn) | 42% | 47% | 36% |  |
| CN1CCN(Cc2ccc(Cl)cc2Cl)CC1C1=NCCN1 (stereo not drawn) | 152% | 102% | 34% |  |
| CC(C)CN1CCN(Cc2ccc(Cl)cc2Cl)C(C2=NCCN2)C1 (stereo not drawn) | 119% | 95% | 110% | 623% |
| CN1CCN(Cc2ccccc2F)C(C2=NCCN2)C1 (stereo not drawn) | 108% | 52% | 72% |  |
| Clc1ccccc1CN1CCNCC1C1=NCCN1 (stereo not drawn) | 11% | 0% | 0% |  |
| c1ccc(C(CC2=NCCN2)c2ccccn2)cc1 (stereo not drawn) [MIDAGLIZOLE] |  | 121% | 32% |  |
| CN1CCN(Cc2ccc(Cl)cc2Cl)C(C2=NCCN2)C1 (stereo not drawn) |  | 112% | 105% | 221% |
| COc1cccc(CN2CCN(C)CC2C2=NCCN2)c1OC (stereo not drawn) | 55% | 58% | 0% | 60% |
